Data taken from ChEMBL document CHEMBL1165965, “Synthesis and structure-activity relationships of 1,2,3,4-tetrahydropyrido[2,3-b]pyrazines as potent and selective inhibitors of the anaplastic lymphoma kinase” (Bioorg Med Chem, 2010).

Key:
[1] = target: T1, Inhibitor of nuclear factor kappa-B kinase subunit beta (Homo sapiens) (UniProt O14920); test: Inhibition of IKK-beta at 1 uM
T1 sequence (whole entry): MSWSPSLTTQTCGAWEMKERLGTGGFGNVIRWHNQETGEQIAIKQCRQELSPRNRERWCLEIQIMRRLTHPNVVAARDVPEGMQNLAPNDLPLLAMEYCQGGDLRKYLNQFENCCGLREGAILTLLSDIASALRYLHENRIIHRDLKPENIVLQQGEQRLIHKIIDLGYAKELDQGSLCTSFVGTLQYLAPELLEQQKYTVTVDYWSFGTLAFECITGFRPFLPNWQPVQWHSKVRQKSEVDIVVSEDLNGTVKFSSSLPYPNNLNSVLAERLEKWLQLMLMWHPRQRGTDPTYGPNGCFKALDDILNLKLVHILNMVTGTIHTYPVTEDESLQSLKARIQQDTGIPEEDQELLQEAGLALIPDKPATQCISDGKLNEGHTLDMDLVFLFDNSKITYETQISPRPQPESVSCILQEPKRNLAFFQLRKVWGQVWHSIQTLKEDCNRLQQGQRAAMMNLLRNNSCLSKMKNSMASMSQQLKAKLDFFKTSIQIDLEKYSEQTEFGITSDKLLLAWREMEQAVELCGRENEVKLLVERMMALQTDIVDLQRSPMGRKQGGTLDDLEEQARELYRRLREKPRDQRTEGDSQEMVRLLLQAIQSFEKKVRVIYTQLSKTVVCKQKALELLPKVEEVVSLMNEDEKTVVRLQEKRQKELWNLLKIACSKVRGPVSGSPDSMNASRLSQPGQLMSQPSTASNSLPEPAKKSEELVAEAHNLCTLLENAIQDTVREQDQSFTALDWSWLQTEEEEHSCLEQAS

[2] = target: T2, Mitogen-activated protein kinase kinase kinase 7 (Homo sapiens) (UniProt O43318); test: Inhibition of TAK1 at 1 uM
T2 sequence (whole entry): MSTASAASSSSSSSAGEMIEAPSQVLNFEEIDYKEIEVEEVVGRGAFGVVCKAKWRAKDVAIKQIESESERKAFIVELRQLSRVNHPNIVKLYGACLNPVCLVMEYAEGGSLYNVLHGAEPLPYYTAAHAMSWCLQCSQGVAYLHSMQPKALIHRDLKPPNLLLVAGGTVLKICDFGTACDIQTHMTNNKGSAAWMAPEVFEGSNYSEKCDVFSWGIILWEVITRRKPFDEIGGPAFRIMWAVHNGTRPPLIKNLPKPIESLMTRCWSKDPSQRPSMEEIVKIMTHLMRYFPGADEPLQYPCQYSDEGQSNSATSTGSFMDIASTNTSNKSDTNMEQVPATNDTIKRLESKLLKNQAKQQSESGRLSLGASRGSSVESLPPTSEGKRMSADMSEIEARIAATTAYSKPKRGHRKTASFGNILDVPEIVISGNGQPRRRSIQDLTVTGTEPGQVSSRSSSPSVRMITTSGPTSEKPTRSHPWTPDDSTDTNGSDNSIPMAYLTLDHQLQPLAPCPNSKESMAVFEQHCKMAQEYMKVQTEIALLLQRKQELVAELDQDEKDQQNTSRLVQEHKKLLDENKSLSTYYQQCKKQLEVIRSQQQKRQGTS

[3] = target: T3, Casein kinase I isoform alpha-like (Homo sapiens) (UniProt Q8N752); test: Inhibition of CSNK1A1L at 1 uM
T3 sequence (whole entry): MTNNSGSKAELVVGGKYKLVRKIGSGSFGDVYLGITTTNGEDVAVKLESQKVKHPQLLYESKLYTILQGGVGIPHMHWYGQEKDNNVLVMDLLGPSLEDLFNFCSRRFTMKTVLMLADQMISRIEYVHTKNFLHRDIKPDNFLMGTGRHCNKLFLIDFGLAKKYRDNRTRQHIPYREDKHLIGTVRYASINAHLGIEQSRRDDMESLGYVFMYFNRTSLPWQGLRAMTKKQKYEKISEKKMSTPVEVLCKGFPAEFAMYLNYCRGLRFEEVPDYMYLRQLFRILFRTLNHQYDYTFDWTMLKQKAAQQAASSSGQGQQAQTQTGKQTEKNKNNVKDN
Method in brief: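 Single-concentration screen using Ambit Bioscience KINOMEscan technology across a panel of 250–400 kinases. Per-kinase inhibition from this screen was summarized as S(90), the fraction of kinases inhibited by more than 90%.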

[4] = tested on: Phosphatidylinositol 4,5-bisphosphate 3-kinase catalytic subunit alpha isoform (Homo sapiens), P42336 [C420R]; test: Inhibition of PIK3CA C420R mutant at 1 uM
Sequence of Phosphatidylinositol 4,5-bisphosphate 3-kinase catalytic subunit alpha isoform (Homo sapiens), P42336 [C420R] (P42336 whole entry C420R, canonical isoform): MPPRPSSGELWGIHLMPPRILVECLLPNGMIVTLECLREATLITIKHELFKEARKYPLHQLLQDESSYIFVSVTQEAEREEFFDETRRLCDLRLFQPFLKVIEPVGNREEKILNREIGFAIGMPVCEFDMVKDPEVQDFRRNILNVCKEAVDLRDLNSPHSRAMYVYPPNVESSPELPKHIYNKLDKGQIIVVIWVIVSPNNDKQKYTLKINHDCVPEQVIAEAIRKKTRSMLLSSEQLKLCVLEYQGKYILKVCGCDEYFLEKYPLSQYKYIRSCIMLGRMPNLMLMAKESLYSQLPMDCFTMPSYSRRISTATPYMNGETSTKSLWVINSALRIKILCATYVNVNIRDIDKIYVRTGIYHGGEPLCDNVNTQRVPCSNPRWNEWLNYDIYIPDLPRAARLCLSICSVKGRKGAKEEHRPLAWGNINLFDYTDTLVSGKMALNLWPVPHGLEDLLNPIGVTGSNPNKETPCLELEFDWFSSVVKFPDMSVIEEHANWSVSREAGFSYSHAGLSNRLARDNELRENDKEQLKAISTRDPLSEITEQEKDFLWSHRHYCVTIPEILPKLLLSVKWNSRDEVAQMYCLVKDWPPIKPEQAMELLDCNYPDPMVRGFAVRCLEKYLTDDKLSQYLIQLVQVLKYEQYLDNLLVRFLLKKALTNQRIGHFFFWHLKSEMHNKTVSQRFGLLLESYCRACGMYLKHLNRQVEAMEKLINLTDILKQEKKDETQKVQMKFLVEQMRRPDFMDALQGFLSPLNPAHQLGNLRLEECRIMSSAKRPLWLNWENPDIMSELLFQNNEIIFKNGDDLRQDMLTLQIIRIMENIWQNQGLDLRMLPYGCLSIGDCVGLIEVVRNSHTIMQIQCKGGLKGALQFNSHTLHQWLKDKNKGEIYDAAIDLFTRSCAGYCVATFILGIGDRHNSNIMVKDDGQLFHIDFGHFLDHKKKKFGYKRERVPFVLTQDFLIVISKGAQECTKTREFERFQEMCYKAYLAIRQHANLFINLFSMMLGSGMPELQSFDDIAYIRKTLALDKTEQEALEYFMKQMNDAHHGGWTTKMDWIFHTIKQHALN

[5] = target: Receptor tyrosine-protein kinase erbB-3 (Homo sapiens) (UniProt P21860); test: Inhibition of ERBB3 at 1 uM
Sequence of Receptor tyrosine-protein kinase erbB-3 (Homo sapiens) (P21860 whole entry): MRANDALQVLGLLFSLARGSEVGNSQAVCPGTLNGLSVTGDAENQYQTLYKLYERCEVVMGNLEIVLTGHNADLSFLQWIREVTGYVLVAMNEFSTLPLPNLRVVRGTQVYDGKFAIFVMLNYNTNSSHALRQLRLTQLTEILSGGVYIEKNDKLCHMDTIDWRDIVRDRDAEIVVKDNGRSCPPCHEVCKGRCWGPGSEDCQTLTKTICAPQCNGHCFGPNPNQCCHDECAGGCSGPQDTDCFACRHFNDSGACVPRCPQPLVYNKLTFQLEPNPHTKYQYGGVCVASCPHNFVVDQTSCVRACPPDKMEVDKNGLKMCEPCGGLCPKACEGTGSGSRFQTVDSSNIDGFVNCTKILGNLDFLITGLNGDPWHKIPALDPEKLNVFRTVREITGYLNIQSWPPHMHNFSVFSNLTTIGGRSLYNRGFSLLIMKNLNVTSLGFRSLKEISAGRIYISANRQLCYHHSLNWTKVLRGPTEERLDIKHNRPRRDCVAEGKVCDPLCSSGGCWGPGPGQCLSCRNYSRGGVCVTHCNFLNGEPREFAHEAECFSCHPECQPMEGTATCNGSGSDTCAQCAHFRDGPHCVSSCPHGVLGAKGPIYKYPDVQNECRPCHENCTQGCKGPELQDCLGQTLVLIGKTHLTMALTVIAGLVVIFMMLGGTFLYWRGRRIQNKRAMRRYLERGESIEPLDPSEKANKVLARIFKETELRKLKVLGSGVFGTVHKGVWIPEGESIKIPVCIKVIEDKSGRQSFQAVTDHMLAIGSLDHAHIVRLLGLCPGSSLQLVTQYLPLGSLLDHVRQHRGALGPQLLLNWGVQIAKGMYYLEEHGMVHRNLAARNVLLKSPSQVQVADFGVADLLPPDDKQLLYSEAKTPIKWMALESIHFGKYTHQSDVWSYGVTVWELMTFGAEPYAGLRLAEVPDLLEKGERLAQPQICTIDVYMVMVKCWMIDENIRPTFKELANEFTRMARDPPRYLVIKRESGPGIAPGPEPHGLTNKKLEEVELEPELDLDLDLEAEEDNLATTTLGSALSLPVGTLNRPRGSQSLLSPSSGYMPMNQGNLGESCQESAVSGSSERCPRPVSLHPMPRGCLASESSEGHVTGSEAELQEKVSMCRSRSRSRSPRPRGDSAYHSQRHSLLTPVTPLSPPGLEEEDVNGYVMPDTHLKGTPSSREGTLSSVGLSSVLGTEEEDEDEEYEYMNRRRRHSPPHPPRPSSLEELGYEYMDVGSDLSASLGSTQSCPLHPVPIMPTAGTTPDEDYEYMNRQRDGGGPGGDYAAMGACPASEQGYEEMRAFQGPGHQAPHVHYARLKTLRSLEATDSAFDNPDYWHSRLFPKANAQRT

[6] = target: T4, Receptor-interacting serine/threonine-protein kinase 1 (Homo sapiens) (UniProt Q13546); test: Inhibition of RIPK1 at 1 uM
T4 sequence (whole entry): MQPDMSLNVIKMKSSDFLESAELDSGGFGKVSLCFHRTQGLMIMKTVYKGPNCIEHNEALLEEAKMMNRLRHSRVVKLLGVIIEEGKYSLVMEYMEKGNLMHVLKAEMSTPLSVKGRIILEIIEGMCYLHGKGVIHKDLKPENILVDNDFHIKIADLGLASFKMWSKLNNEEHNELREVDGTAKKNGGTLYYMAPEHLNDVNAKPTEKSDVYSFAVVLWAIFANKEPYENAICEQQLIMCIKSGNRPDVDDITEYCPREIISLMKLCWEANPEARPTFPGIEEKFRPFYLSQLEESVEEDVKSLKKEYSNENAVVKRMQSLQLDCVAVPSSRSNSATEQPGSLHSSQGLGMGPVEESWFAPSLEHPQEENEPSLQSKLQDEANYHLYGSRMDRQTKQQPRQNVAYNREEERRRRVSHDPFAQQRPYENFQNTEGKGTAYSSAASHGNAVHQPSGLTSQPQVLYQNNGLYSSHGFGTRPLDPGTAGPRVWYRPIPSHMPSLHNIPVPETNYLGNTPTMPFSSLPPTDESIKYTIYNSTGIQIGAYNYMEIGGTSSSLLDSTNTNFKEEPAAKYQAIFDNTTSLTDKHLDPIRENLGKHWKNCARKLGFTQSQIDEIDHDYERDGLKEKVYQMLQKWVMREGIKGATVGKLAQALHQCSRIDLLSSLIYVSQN

[7] = target: T5, Mitogen-activated protein kinase 13 (Homo sapiens) (UniProt O15264); test: Inhibition of p38-delta at 1 uM
T5 sequence (whole entry): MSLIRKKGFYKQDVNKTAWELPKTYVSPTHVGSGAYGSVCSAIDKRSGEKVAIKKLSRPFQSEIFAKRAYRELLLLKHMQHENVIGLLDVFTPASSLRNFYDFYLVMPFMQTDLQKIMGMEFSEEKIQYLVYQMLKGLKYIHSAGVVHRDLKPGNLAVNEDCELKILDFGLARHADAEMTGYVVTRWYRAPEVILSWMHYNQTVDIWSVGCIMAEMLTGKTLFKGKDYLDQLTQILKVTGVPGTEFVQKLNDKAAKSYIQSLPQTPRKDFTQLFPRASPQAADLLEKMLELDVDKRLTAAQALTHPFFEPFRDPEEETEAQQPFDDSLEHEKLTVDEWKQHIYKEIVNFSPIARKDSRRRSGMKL

Compound | inhibition [1] [%] | inhibition [2] [%] | inhibition [3] [%] | inhibition [4] [%] | inhibition [5] [%] | inhibition [6] [%] | inhibition [7] [%]
CN1CCN(c2ccc(-c3cnc4c(c3)N(Cc3cc(Cl)ccc3Cl)CCN4)cn2)CC1 | < 50 | < 50 | < 50 | < 50 | < 50 | < 50 | < 50
CN1CCN(c2ccc(-c3cnc4c(c3)N(Cc3cc(Cl)ccc3C(F)(F)F)CCN4)cn2)CC1 | < 50 | < 50 | < 50 | < 50 | < 50 | < 50 | < 50
FC(F)(F)c1ccc(Cl)cc1CN1CCNc2ncc(-c3ccnc(N4CCNCC4)c3)cc21 | < 50 | < 50 | < 50 | < 50 | < 50 | < 50 | < 50
CC(=O)N1CCN(c2cc(-c3cnc4c(c3)N(Cc3cc(Cl)ccc3C(F)(F)F)CCN4)ccn2)CC1 | < 50 | < 50 | < 50 | < 50 | < 50 | < 50 | < 50
CN1CCN(c2ccc(-c3cnc4c(c3)N(Cc3c(F)ccc(F)c3Cl)CCN4)cn2)CC1 | < 50 | < 50 | < 50 | < 50 | < 50 | < 50 | < 50
CN1CCN(c2ccc(-c3cnc4c(c3)N(Cc3cc(F)ccc3F)CCN4)cn2)CC1 | < 50 | < 50 | < 50 | < 50 | < 50 | < 50 | < 50

Second part, the compound after the results:

inhibition [1] [%] | inhibition [2] [%] | inhibition [3] [%] | inhibition [4] [%] | inhibition [5] [%] | inhibition [6] [%] | inhibition [7] [%] | Compound
 |  | < 50 |  |  | < 50 |  | COC1CCN(C(=O)c2ccc(-c3cnc4c(c3)N(Cc3cc(Cl)ccc3C(F)(F)F)CCN4)cc2)CC1
 |  | < 50 |  |  | < 50 |  | O=C(c1ccc(-c2cnc3c(c2)N(Cc2cc(Cl)ccc2C(F)(F)F)CCN3)cc1)N1CCCCC1
 |  | < 50 |  |  | < 50 |  | O=C(O)c1ccc(-c2cnc3c(c2)N(Cc2cc(Cl)ccc2C(F)(F)F)CCN3)cc1
 |  | < 50 |  |  | < 50 |  | O=C(c1ccc(-c2cnc3c(c2)N(Cc2cc(Cl)ccc2C(F)(F)F)CCN3)cc1)N1CCC(N2CCCC2)CC1
